Measured values from different studies.
Lines come from different studies, so protocols differ.
Organism: Mycobacterium tuberculosis
Read-out: microbial growth

Compound	technique	strain	time	MIC
CC[C@@H](CO)NCCN[C@@H](CC)CO	resazurin	H37RV	–	2.45 µM
c1ccc(-c2cc(NCCC34CC5CC(CC(C5)C3)C4)n3cnnc3n2)nc1	–	H37RV	–	11 µM
CCOC(=O)c1c(-c2ccc(OC)cc2)oc2ccc(OCc3cn(Cc4ccccc4)nn3)c(CN3CCCCC3)c12	–	CDC1551	–	2.4 µM
COC(=O)C=C1SC(=NN=Cc2ccc(OC(=O)CN3C(=O)CSC3=O)cc2)NC1=O	resazurin	H37RV	–	34.6 µM
Cc1ccc(-c2cc(NCCc3ccc(OC(F)(F)F)cc3)n3cnnc3n2)o1	–	H37RV	–	0.46 µM
CC[C@@H](CO)NCCN[C@@H](CC)CO	resazurin	H37RV	7 days	1.56 µg/mL
NNC(=O)c1ccncc1	–	H37RA	–	0.34 µM
Cc1nnc2nc(-c3ccccn3)cc(NCCc3ccc(Cl)cc3)n12	–	H37RV	–	24 µM
COc1nc2ccc(Br)cc2cc1[C@@H](c1ccccc1)[C@@](O)(CCN(C)C)c1cccc2ccccc12	–	H37RV	–	0.31 µM
CCc1cc(=O)c2c(OCC(O)CN3CCCCC3)c3ccoc3c(OC)c2o1 (stereo not drawn)	resazurin	–	21 days	32 µg/mL
CCOC(=O)c1c(-c2ccc(OC)cc2)oc2ccc(OCc3cn(C[C@H]4O[C@H](O[C@H]5O[C@H](CO)[C@@H](O)[C@H](O)[C@H]5O)[C@H](O)[C@@H](O)[C@@H]4O)nn3)c(CN3CCCCC3)c12	–	CDC1551	–	77.3 µM
CCc1cc(=O)c2c(OCC(O)CN3CCC(C)CC3)c3ccoc3c(OC)c2o1 (stereo not drawn)	resazurin	–	21 days	32 µg/mL
O=c1[nH]c2nc(-c3ccncc3)sc2c(=O)n1O	–	–	–	> 100 µM
Cc1ccc(CCNc2cc(C3CCCO3)nc3nncn23)cc1 (stereo not drawn)	–	H37RV	–	47 µM
NNC(=O)c1ccncc1	–	H37RV	–	0.125 µg/mL
CCCCCc1ccc(Nc2cc(-c3ccccn3)nc3nncn23)cc1	–	H37RV	–	> 100 µM
CCc1cc(=O)c2c(OCC(O)CN(CC)CC)c3ccoc3c(OC)c2o1 (stereo not drawn)	resazurin	–	21 days	64 µg/mL
CC(CNc1cc(-c2ccccn2)nc2nncn12)c1ccccc1 (stereo not drawn)	–	H37RV	5 days	> 100 µM
NNC(=O)c1ccncc1	resazurin	–	21 days	0.5 µg/mL
CC[C@@H](CO)NCCN[C@@H](CC)CO	resazurin	H37RV	5 days	1 µg/mL
[H]/N=C(/N)N[C@H]1[C@H](O)[C@@H](O)[C@H](O[C@@H]2O[C@@H](C)[C@](O)(C=O)[C@H]2O[C@@H]2O[C@@H](CO)[C@H](O)[C@@H](O)[C@@H]2NC)[C@@H](N/C(N)=N\[H])[C@@H]1O	resazurin	H37RV	21 days	0.25 µg/mL
CC(C)c1nc2[nH]c(=O)n(O)c(=O)c2s1	–	–	–	65.4 µM
CCc1cc(=O)c2c(OCC(O)CN3CCOCC3)c3ccoc3c(OC)c2o1 (stereo not drawn)	resazurin	–	21 days	64 µg/mL
CCc1ccc(CCNc2cc(-c3ccccn3)nc3cc(Br)nn23)cc1	–	H37RV	–	21 µM
